# Assay results from ChEMBL document CHEMBL3580561, “Mitigation of Acetylcholine Esterase Activity in the 1,7-Diazacarbazole Series of Inhibitors of Checkpoint Kinase 1” (J Med Chem, 2015).
# Tests used:
# [1] = molecular target: T1, Serine/threonine-protein kinase Chk1 (Homo sapiens, UniProt O14757); assay: Inhibition of CHK1 in human HT29 cells assessed as phosphorylation of histone H3 after 24 hrs by checkpoint abrogation cellular assay; format: cell-based, HT-29
# T1 sequence (O14757 whole entry): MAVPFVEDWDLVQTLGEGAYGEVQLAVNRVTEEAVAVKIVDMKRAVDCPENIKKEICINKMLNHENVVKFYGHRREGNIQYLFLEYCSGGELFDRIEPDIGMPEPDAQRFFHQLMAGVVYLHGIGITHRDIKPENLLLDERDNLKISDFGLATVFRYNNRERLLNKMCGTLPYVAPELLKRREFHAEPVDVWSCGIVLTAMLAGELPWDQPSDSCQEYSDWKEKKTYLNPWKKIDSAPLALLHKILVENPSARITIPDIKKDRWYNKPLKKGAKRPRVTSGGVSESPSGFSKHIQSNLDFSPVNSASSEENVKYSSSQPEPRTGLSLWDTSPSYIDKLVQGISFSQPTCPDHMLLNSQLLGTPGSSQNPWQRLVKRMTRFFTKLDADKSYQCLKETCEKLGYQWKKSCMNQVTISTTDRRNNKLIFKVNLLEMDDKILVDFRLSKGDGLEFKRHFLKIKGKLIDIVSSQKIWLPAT
# [2] = molecular target: T1, Serine/threonine-protein kinase Chk1; assay: Inhibition of human recombinant Chk1 using biotinylated AKT substrate after 30 mins by Alphascreen biochemical assay
# Acetylcholinesterase = Acetylcholinesterase (Homo sapiens, UniProt P22303); assay: Inhibition of human acetylcholine esterase by horseradish peroxidase-coupled fluorescence assay
# Acetylcholinesterase, sequence (P22303 whole entry): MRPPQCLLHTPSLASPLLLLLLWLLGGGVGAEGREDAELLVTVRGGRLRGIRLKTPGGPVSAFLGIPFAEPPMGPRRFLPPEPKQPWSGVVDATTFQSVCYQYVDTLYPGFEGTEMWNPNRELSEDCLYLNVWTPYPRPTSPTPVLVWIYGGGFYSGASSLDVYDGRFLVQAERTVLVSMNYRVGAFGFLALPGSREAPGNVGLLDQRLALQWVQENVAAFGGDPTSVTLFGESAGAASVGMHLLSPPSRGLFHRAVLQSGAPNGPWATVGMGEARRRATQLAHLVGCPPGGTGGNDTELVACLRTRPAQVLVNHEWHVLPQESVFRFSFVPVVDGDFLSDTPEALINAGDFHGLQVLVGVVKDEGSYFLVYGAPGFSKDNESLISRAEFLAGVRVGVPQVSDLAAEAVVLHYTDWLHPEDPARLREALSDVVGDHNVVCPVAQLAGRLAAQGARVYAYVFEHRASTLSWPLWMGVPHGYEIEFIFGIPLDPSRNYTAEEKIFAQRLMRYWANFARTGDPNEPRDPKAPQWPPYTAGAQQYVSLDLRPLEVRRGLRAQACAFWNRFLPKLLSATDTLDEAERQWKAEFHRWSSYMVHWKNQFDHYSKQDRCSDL
# Outline: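 Human AChE at 0.006 U/ml, with 0.25 μM acetylcholine chloride, 0.06 U/ml choline oxidase, 0.05 U/ml horseradish peroxidase and 200 μM Amplex Red, in proprietary buffer with test compound. Incubated 30 min at 25 °C. Fluorescence read.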
Compound,EC50 [1] [nM],IC50 [2] [nM],IC50 (Acetylcholinesterase) [nM]
CC(=O)Nc1cccc(-c2cnc3[nH]c4cnc(C#N)cc4c3c2)c1,425,13.5,
c1cnc(-c2cc3c(cn2)[nH]c2ncc(-c4ccc(CN5CCCCC5)cc4)cc23)cn1,168,2.3,1210
N#Cc1cc2c(cn1)[nH]c1ncc(-c3ccncc3)cc12,> 5000,42.7,
N#Cc1cc2c(cn1)[nH]c1ncccc12,,414,
N#Cc1cc2c(cn1)[nH]c1ncc(-c3ccc(CN4CCC(C#N)CC4)cc3)cc12,339,11.6,2690
N#Cc1cc2c(cn1)[nH]c1ncc(-c3ccc(CO)cc3)cc12,938,11.4,
COc1cc2c(cn1)[nH]c1ncc(-c3ccc(CN4CCCCC4)cc3)cc12,986,19.8,
c1nnc(-c2cc3c(cn2)[nH]c2ncc(-c4ccc(CN5CCCCC5)cc4)cc23)o1,103,0.95,450
N#Cc1cc2c(cn1)[nH]c1ncc(-c3ccc(CN4CCC(O)CC4)cc3)cc12,144,1.8,378
c1cncc(-c2cc3c(cn2)[nH]c2ncc(-c4ccc(CN5CCCCC5)cc4)cc23)c1,75.1,0.95,493
CCN1CCc2cc(-c3cnc4[nH]c5cnc(C#N)cc5c4c3)ccc2C1,152,2.3,160
N#Cc1cc2c(cn1)[nH]c1ncc(-c3ccc(CN4CCOCC4)cc3)cc12,216,13.9,13300
OCc1cc2c(cn1)[nH]c1ncc(-c3ccc(CN4CCCCC4)cc3)cc12,447,18.3,
c1ncc(-c2cc3c(cn2)[nH]c2ncc(-c4ccc(CN5CCCCC5)cc4)cc23)cn1,163,5.1,266
N#Cc1cc2c(cn1)[nH]c1ncc(-c3ccc(CN4CCC[C@@H](O)C4)cc3)cc12,118,1.9,708
c1cc(-c2cnc3[nH]c4cnc(-c5cnoc5)cc4c3c2)ccc1CN1CCCCC1,145,1.1,659
CCNC(=O)c1cc2c(cn1)[nH]c1ncc(-c3ccc(CN4CCCCC4)cc3)cc12,2230,102,
Cn1cc(-c2cc3c(cn2)[nH]c2ncc(-c4ccc(CN5CCCCC5)cc4)cc23)cn1,9,0.31,874
c1cc(-c2cc3c(cn2)[nH]c2ncc(-c4ccc(CN5CCCCC5)cc4)cc23)cnn1,656,2.9,1040
CCNc1cnc2[nH]c3cnc(C#N)cc3c2c1,1790,56.6,
CN1CCN(c2ccc(-c3cnc4[nH]c5cnc(C#N)cc5c4c3)cc2)CC1,,,18
N#Cc1cc2c(cn1)[nH]c1ncc(-c3cccc(CO)c3)cc12,> 5000,27.1,
N#Cc1cc2c(cn1)[nH]c1ncc(-c3ccoc3)cc12,180,16.6,
N#Cc1cc2c(cn1)[nH]c1ncc(-c3cccs3)cc12,478,20.2,

Compound,EC50 [1] [nM],IC50 [2] [nM],IC50 (Acetylcholinesterase) [nM]
CC1(C)CCN(Cc2ccc(-c3cnc4[nH]c5cnc(C#N)cc5c4c3)cc2)CC1,172,4.4,11
Oc1cc2c(cn1)[nH]c1ncc(-c3ccc(CN4CCCCC4)cc3)cc12,,863,
N#Cc1cc2c(cn1)[nH]c1ncc(-c3cccnc3)cc12,> 5000,76.5,
c1ncc(-c2cc3c(cn2)[nH]c2ncc(-c4ccc(CN5CCCCC5)cc4)cc23)o1,23.9,0.46,323
N#Cc1cc2c(cn1)[nH]c1ncc(O)cc12,> 5000,38.1,
CCN1CCc2sc(-c3cnc4[nH]c5cnc(C#N)cc5c4c3)cc2C1,50.9,0.78,259
N#Cc1cc2c(cn1)[nH]c1ncc(-c3ccccn3)cc12,> 5000,127,
N#Cc1cc2c(cn1)[nH]c1ncc(-c3ccc(CN4CCC(F)CC4)cc3)cc12,95.8,5,890
N#Cc1cc2c(cn1)[nH]c1ncc(-c3nc(CN4CCCCC4)cs3)cc12,658,13.6,18
CN1CCN(c2cccc(-c3cnc4[nH]c5cnc(C#N)cc5c4c3)c2)CC1,133,1.9,4770
CC1(C)CCCN(Cc2ccc(-c3cnc4[nH]c5cnc(C#N)cc5c4c3)cc2)C1,128,9.4,3330
c1cc(-c2cc3c(cn2)[nH]c2ncc(-c4ccc(CN5CCCCC5)cc4)cc23)ccn1,1570,9.1,777
N#Cc1cc2c(cn1)[nH]c1ncc(-c3ncc[nH]3)cc12,> 5000,14.7,
C[C@@H]1C[C@H](C)CN(Cc2ccc(-c3cnc4[nH]c5cnc(C#N)cc5c4c3)cc2)C1,209,4.2,4100
C[C@@H]1CCC[C@H](C)N1Cc1ccc(-c2cnc3[nH]c4cnc(C#N)cc4c3c2)cc1,99.1,2.1,135
N#Cc1cc2c(cn1)[nH]c1ncc(Br)cc12,,140,
CC(C)(c1ccc(-c2cnc3[nH]c4cnc(C#N)cc4c3c2)cc1)N1CCCCC1,228,10.2,507
c1ncc(-c2cc3c(cn2)[nH]c2ncc(-c4ccc(CN5CCCCC5)cc4)cc23)s1,62.7,1.3,496
Cn1ccc(-c2cnc3[nH]c4cnc(C#N)cc4c3c2)n1,2500,33.8,
NC(=O)c1cc2c(cn1)[nH]c1ncc(-c3ccc(CN4CCCCC4)cc3)cc12,292,4.3,217
N#Cc1cc2c(cn1)[nH]c1ncc(-c3ccc(N4CCOCC4)cc3)cc12,219,78.7,
N#Cc1cc2c(cn1)[nH]c1ncc(-c3ccccc3O)cc12,> 5000,41.7,
c1cc2c(cn1)[nH]c1ncc(-c3ccc(CN4CCCCC4)cc3)cc12,1920,18.6,
N#Cc1cc2c(cn1)[nH]c1ncc(-c3ccc(CN4CCCCC4)nc3)cc12,540,5.3,187
